Reference: ChEMBL document CHEMBL4339251, “Prenylated Bibenzyls from the Chinese Liverwort Radula constricta and Their Mitochondria-Derived Paraptotic Cytotoxic Activities” (J Nat Prod, 2019)
Activity calls are given as the source filed them. The calls are words filed in the database; no cut-off is given here.

Key:
[1] = system: NCI-H1299; experiment: Induction of mitochondria-derived paraptosis in human NCI-H1299 cells assessed as induction of HMGB1 translocation from nucleus to cytoplasm at 10 uM incubated for 24 hrs by immunofluorescence staining; assay type: functional, cell-based
How it was run: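 HMGB1 immunofluorescence. Cells were treated at 10 μM for 24 h, fixed in 4% paraformaldehyde for 30 min, permeabilised with 0.3% Triton X-100 for 15 min and blocked with 5% BSA for 30 min. Anti-HMGB1 was applied at 4 °C overnight and the secondary antibody at 37 °C for 1 h. Nuclei were counterstained with DAPI and cells imaged by confocal microscopy.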

[2] = system: A549; experiment: Induction of cytoplasmic vacuolization in human A549 cells at 10 uM measured within 3 hrs by optical microscopy; assay type: functional, cell-based
How it was run: (§1)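 Morphology. A549 or NCI-H1299 cells were treated at 10 μM and vacuole formation was followed by optical microscopy at the indicated times.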

[3] = system: A549; experiment: Induction of mitochondria-derived paraptosis in human A549 cells assessed as formation of fluorescent vacuoles after 3 hrs by Mito-Tracker staining based fluorescence microscopy; assay type: functional, cell-based
How it was run: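 Live-cell imaging. Treated cells on coverslips were stained with Mito-Tracker Red (100 nM) at 37 °C for 30 min, washed three times with PBS and stained with Hoechst 33342 (10 μg/mL) for 15 min. Images were taken by confocal or fluorescence microscopy at the indicated times.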

[4] = system: A549; experiment: Induction of apoptosis in human A549 cells assessed as necrotic cells at 10 uM by annexinV-FITC and propidium iodide staining based flow cytometric analysis (reference value: 1.44%); assay type: functional
[5] = system: A549; experiment: Induction of apoptosis in human A549 cells assessed as induction of PARP cleavage at 2.5 to 10 uM incubated for 24 hrs by Western blot analysis; assay type: functional, cell-based
How it was run: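 Western blot. Cells were cultured overnight in six-well plates, then exposed to various concentrations for 24 h before immunoblotting.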

[6] = system: A549; experiment: Cytotoxicity in human A549 cells assessed as reduction in cell viability at 5 uM incubated for 24 hrs in presence of pan-caspase inhibitor Z-VAD-FMK by MTT assay; assay type: functional, cell-based
[7] = system: A549; experiment: Induction of apoptosis in human A549 cells assessed as early apoptotic cells at 20 uM by annexinV-FITC and propidium iodide staining based flow cytometric analysis (reference value: 1.47%); assay type: functional
[8] = system: A549; experiment: Induction of cytoplasmic vacuolization in human A549 cells at 10 uM treated for 3 hrs after pre-treatment with pan-caspase inhibitor Z-VAD-FMK for 1 hr by optical microscopy; assay type: functional, cell-based
How it was run: (§2)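 Caspase-inhibitor morphology. Cells were treated with DMSO, 20 μM Z-VAD-FMK, 10 μM compound, or the combinations for 3 h, then imaged by optical microscopy.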

[9] = system: NCI-H1299; experiment: Induction of cytoplasmic vacuolization in human NCI-H1299 cells at 10 uM treated for 3 hrs after pre-treatment with pan-caspase inhibitor Z-VAD-FMK for 1 hr by optical microscopy; assay type: functional, cell-based; how it was run: as §2
[10] = system: SMMC-7721; experiment: Cytotoxicity in human SMMC7721 cells assessed as reduction in cell viability incubated for 48 hrs by MTT assay; assay type: functional, cell-based; conditions: SMMC-7721, 48 h
How it was run: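 MTT viability. U251 and NCI-H1299 were grown in DMEM, the other lines in RPMI 1640, each with 10% FBS, penicillin and streptomycin, at 37 °C in 5% CO2. Cells were seeded in 96-well plates overnight and exposed to a range of concentrations. MTT (5 mg/mL) was added for 4 h, formazan was dissolved in DMSO and absorbance read at 570 nm. Three independent experiments.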

[11] = system: NCI-H1299; experiment: Cytotoxicity in human NCI-H1299 cells assessed as reduction in cell viability at 5 uM incubated for 24 hrs in presence of pan-caspase inhibitor Z-VAD-FMK by MTT assay; assay type: functional, cell-based
[12] = system: HepG2; experiment: Cytotoxicity in human HepG2 cells assessed as reduction in cell viability incubated for 48 hrs by MTT assay; assay type: functional, cell-based; conditions: HepG2, 48 h
How it was run: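 MTT viability. Cells were seeded in 96-well plates overnight and exposed to a range of concentrations. MTT (5 mg/mL) was added for 4 h, formazan was dissolved in DMSO and absorbance read at 570 nm. Three independent experiments.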

[13] = system: NCI-H1299; experiment: Induction of ROS generation in human NCI-H1299 cells after 1 hr by DCFH-DA staining based flow cytometry relative to untreated control; assay type: functional
How it was run: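 ROS by flow cytometry. Cells were exposed for the indicated times, then stained with DCFH-DA (10 μM). DCF mean fluorescence intensity was compared with untreated control. Mean ± SD, n = 3.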

[14] = system: NCI-H1299; experiment: Induction of apoptosis in human NCI-H1299 cells assessed as early apoptotic cells at 20 uM by annexinV-FITC and propidium iodide staining based flow cytometric analysis (reference value: 1.26%); assay type: functional
[15] = system: NCI-H1299; experiment: Induction of cytoplasmic vacuolization in human NCI-H1299 cells at 10 uM measured within 3 hrs by optical microscopy; assay type: functional, cell-based; how it was run: as §1

Compound: COC(=O)c1c(CCc2ccccc2)cc(O)c(CC=C(C)C)c1O
- Activity [1]: Active
- Activity [2]: Active
- Activity [3]: Active
- Activity [4]: 2.02%
- Activity [5]: inactive
- Activity [6]: Active
- Activity [7]: 2.44%
- Activity [8]: Active
- Activity [9]: Active
- IC50 [10]: 8.6 µM
- Activity [11]: Active
- IC50 [12]: 6.3 µM
- fold change (FC) [13]: 30
- Activity [14]: 1.11%
- Activity [15]: Active
